The subject of data set [1] is human ovarian carcinoma cells. Particulars: treated human ovarian carcinoma cells; cited from earlier work.
For data set [2], the system named is solid tumors. The data set is described as follows: Phase I tumor response. The data set is classed as in vivo, human. The procedure, abridged:
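Patients with measurable taxane-resistant solid tumors received a 24 h continuous IV infusion every 21 days, with serial radiologic assessments. At baseline, longest diameters were summed for up to five lesions per organ and ten in total. Lesions had to measure ≥20 mm by conventional techniques or ≥10 mm by spiral CT. Response and progression were graded by RECIST v1.0.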

A short description of data set [3]: Phase I urinary recovery of unchanged drug. The data set is classed as in vivo, human. The settings on record: on average, at the highest dose levels. The procedure, abridged: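 Urine collected during the 24 h infusion at 0–4, 4–8, 8–12 and 12–24 h, then at 24–28, 28–32, 32–36 and 36–48 h from infusion start. Unchanged test compound concentration and urine volume per interval gave total urinary recovery as percentage of dose. Calculated for subjects at the highest dose levels.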

Data set [4] can be described thus: Phase I plasma pharmacokinetics, 24-hour continuous IV infusion. The data set is classed as in vivo, human. The essentials:
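Test compound given to patients as a 24 h continuous IV infusion in 21-day cycles. Plasma sampled predose, at 1, 3, 6, 12, 16 and 24 h, then at 24.5–96 h from infusion start. Extraction used pH 10.7 carbonate buffer with MTBE:hexane, then HPLC-MS/MS in positive ion mode; standard curve 1–200 ng/mL. t1/2 from an unweighted single-exponential fit to the log-linear terminal phase. AUC(0-∞) by linear up/log down with extrapolation. Clearance calculated as dose/AUC.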

Data set [5] has as its system A2780 (ovarian cancer). Particulars: cited from earlier work.
In data set [6] the test system is KB-3-1 (cervical cancer). Particulars: cited from earlier work.
Data set [7] deals with Ca125 antigen. As to the kind of experiment: Phase I serum Ca125 antigen. The data set is classed as in vivo, human. Particulars: ovarian cancer patient with prolonged stable disease.
The test system of data set [8] is HCT116 (colon cancer). The settings on record: cited from earlier work.
In data set [9] the test system is other kinesins. Particulars: background statement, ref not given; cited from earlier work.
Data set [10] is described as follows: Phase I safety, dose-limiting toxicity and maximum tolerated dose. The data set is classed as in vivo, human.
The test system of data set [11] is xenograft tumors. The settings on record: mice, multi-dose regimen; background statement, ref not given; cited from earlier work.
The subject of data set [12] is KSP. The settings on record: read-out: IC50 (KSP); background statement, ref not given; cited from earlier work.
[13] abbreviates: 12 mg/m^2/24 h, treatment-related, all cycles (n=47).
The mark [14] stands for this setting: 17 mg/m^2/24 h, treatment-related, all cycles (n=47).
Setting [15] is: 24 mg/m^2/24 h, treatment-related, all cycles (n=47).
Where [16] appears, read: 48 mg/m^2/24 h, treatment-related, all cycles (n=47).

Molecules are shown by their SMILES. Entries after “also recorded” stand apart in the source; their conditions may differ. Marks after values point to notes of the source that are not given here.

One may read the IC50 as the concentration needed to halve the response being measured.

Turning to `CN1CC[C@H](N(C)C(=O)N2CC(c3cc(F)ccc3F)=C[C@@]2(CO)c2ccccc2)[C@H](F)C1` [MK-0731, (2S)-4-(2,5-difluorophenyl)-n-[(3R,4S)-3-fluoro-1-methylpiperidin-4-yl]-2-(hydroxymethyl)-N-methyl-2-phenyl-2,5-dihydro-1H-pyrrole-1-carboxamide], the spindle pole separation result in data set [1] is “inhibits spindle pole separation”. The “Number of cycles, patient with stable disease” value in data set [2] (17 mg/m^2/24 h, non-small cell lung cancer) is 12 ^a cycles. In data set [2] (17 mg/m^2/24 h, ovarian cancer), the “Number of cycles, patient with stable disease” value is listed as 11 ^a cycles. Moreover, the “patients with prolonged stable disease” value in data set [2] (17 mg/m^2/24 h, part 2) is recorded as “four”. For the same compound, in data set [2] (all patients), the “objective tumor response (RECIST)” value was “no objective tumor responses; also recorded: no partial or complete responses”. In [3], the “dose recovered in urine as unchanged drug” value is on record as “less than 4%”. Besides, in data set [4] (6 to 48 mg/m^2/24 h), the “dose dependence of end of infusion concentrations and AUC” value was “increase approximately dose proportionally; also recorded: increased approximately proportionately to the dose administered”. Also, in data set [4] (at the MTD (17 mg/m^2/24 h)), the “AUC (±SD)” value is given as 10.5 (±7.3) μM × hour and the “clearance (±SD)” value was found to be 153 mL/min. Besides, the proliferation entry in data set [5] was “inhibits proliferation”. In [6], the proliferation entry is “inhibits proliferation”. Moreover, the “levels of the Ca125 antigen” value in data set [7] was “No decreases”. In addition, in [8], the proliferation entry is on record as “inhibits proliferation”. Further, in [9], the “selectivity for KSP compared with other kinesins” value is > 20,000 fold. Also, the “toxicities, part 1” value in [10] (12 mg/m^2) is “no further toxicities were observed”. Further, in data set [10] (setting [13]), the “Leukopenia, Grade 2, %” value is listed as 2.1%; the “Neutropenia, Grade 2, %” value turned out to be 2.1%; the “Vomiting, Grade 2, %” value is recorded as 2.1%. Moreover, the “DLT, part 1” value in data set [10] (17 mg/m^2, six patients) is “none experienced DLT”. For the same compound, the “DLTs, part 2” value in data set [10] (17 mg/m^2/24 h, 22 patients) is on record as “no DLTs”. In data set [10] (setting [14]), the “Hypophosphatemia, Grade 2, %” value was found to be 2.1%; the “Leukopenia, Grade 3, %” value is 2.1%; the “Thrombocytopenia, Grade 2, %” value turned out to be 2.1%. In data set [10] (setting [15]), the “Leukopenia, Grade 2, %” value stood at 2.1%; the “Neutropenia, Grade 2, %” value worked out at 2.1%; the “Neutropenia, Grade 3, %” value turned out to be 2.1%. Further, in [10] (setting [16]), the “Hyperglycemia, Grade 3, %” value is 2.1%; the “Hypocalcemia, Grade 2, %” value is recorded as 2.1%; the “Hypophosphatemia, Grade 2, %” value was 2.1%; the “Leukopenia, Grade 2, %” value is listed as 2.1%. Moreover, in [10] (setting [16]), the “Leukopenia, Grade 3, %” value turned out to be 2.1%; the “Mucosal Inflammation, Grade 2, %” value is 2.1%; the “Nausea, Grade 3, %” value is listed as 2.1%; the “Thrombocytopenia, Grade 2, %” value is 2.1%. For the same compound, in [10] (setting [16]), the “Vomiting, Grade 3, %” value was determined as 2.1%. The same compound had a maximum tolerated dose in data set [10] (24-hour IV infusion, 21-day cycles) of 17 mg/m^2. In data set [10] (all doses), the neuropathy result is listed as “without the development of neuropathy”. Also, in data set [11], the “growth of xenograft tumors” value is on record as “inhibited to a similar degree”. Also, the IC50 in data set [12] is 2.2 nM.
Take `CC(=O)O[C@H]1C(=O)[C@@]2(C)[C@H]([C@H](OC(=O)c3ccccc3)[C@]3(O)C[C@H](OC(=O)[C@H](O)[C@@H](NC(=O)c4ccccc4)c4ccccc4)C(C)=C1C3(C)C)[C@]1(OC(C)=O)CO[C@@H]1C[C@@H]2O` [paclitaxel, reference compound]: in data set [11], the “growth of xenograft tumors” value is “inhibited to a similar degree”.

The record behind these values is paper PMC3394096 (Investigational New Drugs, 2011).
